# Test results: ChEMBL document CHEMBL4138312 (J Med Chem, 2018)
# Assays:
# [1] = target: T1, Tyrosine-protein kinase JAK1 (Homo sapiens, UniProt P23458); experiment: Inhibition of cytoplasmic recombinant human GST-tagged JAK1 (886 to 1154 residues) expressed in insect cells using FITC-C6-KKHTDDGYMPMSPGVA-NH as substrate after 10 mins by caliper assay
# Summary of the method: (§1)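 Biochemical kinase inhibition IC50 measured at 5 mM ATP. Values are the geometric mean of at least two independent experiments.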
# [2] = target: Tyrosine-protein kinase JAK2 (Homo sapiens, UniProt O60674); experiment: Inhibition of recombinant human JAK2 (831 to 1132 residues) expressed in insect cells using 5FAM-GEEPLYWSFPAKKK-NH2 as substrate after 10 mins by caliper assay; summary of the method: as §1
# [3] = target: T1, Tyrosine-protein kinase JAK1; experiment: Inhibition of JAK1 in human NCI-H1975 cells assessed as reduction in STAT3 phosphorylation after 1 hr by ELISA; format: cell-based
# Summary of the method: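 Cellular mode-of-action assay in NCI-H1975 cells, read as inhibition of STAT3 phosphorylation. EC50 was derived.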
# [4] = target: Non-receptor tyrosine-protein kinase TYK2 (Homo sapiens, UniProt P29597); experiment: Inhibition of recombinant human N-terminal GST-tagged TYK2 (871 to 1187 residues) expressed in baculovirus expression system using 5FAM-GEEPLYWSFPAKKK-NH2 as substrate after 10 mins by caliper assay; summary of the method: as §1
# [5] = target: T1, Tyrosine-protein kinase JAK1; experiment: Inhibition of cytoplasmic recombinant human GST-tagged JAK1 (886 to 1154 residues) expressed in baculovirus at 1 uM
# Summary of the method: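 Single-concentration screen at 1 μM across a panel of 386 kinases to profile broad kinase selectivity.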
# JAK2 = JAK2 (Homo sapiens, UniProt O60674); experiment: Inhibition of catalytic recombinant human GST-tagged JAK2 expressed in baculovirus at 1 uM
# Summary of the method: (§2)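 Kinase panel of 386 kinases, each screened at a single concentration of 1 μM.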
# [6] = target: T2, NUAK family SNF1-like kinase 1 (Homo sapiens) (UniProt O60285); experiment: Inhibition of recombinant human full length His-tagged NUAK1 expressed in baculovirus at 1 uM; summary of the method: as §2
# T2 sequence (whole entry): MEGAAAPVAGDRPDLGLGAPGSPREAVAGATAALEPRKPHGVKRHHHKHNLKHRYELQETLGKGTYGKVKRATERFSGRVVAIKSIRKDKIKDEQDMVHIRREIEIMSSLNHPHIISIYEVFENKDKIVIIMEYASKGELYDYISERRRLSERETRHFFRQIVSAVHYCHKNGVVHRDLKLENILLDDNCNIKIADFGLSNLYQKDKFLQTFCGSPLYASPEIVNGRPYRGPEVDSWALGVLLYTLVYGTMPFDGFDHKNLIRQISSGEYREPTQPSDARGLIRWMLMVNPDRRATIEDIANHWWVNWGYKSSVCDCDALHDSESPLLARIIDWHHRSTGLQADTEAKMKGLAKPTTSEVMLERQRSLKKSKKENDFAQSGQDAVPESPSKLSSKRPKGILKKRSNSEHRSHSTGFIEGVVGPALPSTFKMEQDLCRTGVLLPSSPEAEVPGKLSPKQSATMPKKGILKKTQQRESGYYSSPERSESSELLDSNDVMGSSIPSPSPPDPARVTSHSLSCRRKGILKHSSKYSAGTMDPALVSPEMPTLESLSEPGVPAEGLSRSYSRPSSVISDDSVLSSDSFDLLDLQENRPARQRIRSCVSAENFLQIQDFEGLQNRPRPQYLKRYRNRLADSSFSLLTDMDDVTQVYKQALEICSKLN
# [7] = Half life in CD1 mouse at 3 mg/kg, iv by LC/MS/MS analysis; format: ADME, organism-based; details: in vivo
# Summary of the method: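 Mouse pharmacokinetics after a single iv dose of 3 mg/kg in 10% HPbCD + 5% dextrose in WFI at pH 4. Plasma clearance, half-life and steady-state volume of distribution were derived.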
# [8] = Half life in CD1 mouse at 10 mg/kg, po administered via gavage by LC/MS/MS analysis; format: ADME, organism-based; details: in vivo
# Summary of the method: (§3)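 Mouse pharmacokinetics after oral dosing at 10 or 50 mg/kg. The 10 mg/kg dose was given in 10% HPbCD + 5% dextrose in WFI at pH 4. The 50 mg/kg dose was given in 5% SBECD in WFI at pH 2. Plasma exposure (AUC), half-life and oral bioavailability were derived.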
# [9] = AUC in CD1 mouse at 10 mg/kg, po by LC/MS/MS analysis; format: ADME, organism-based; details: in vivo; summary of the method: as §3
# [10] = Oral bioavailability in CD1 mouse at 10 mg/kg administered via gavage by LC/MS/MS analysis; format: ADME, organism-based; details: in vivo; summary of the method: as §3
# [11] = Half life in CD1 mouse at 50 mg/kg, po administered via gavage by LC/MS/MS analysis; format: ADME, organism-based; details: in vivo; summary of the method: as §3
# Mus musculus = experiment: Time above EC50 for inhibition of JAK1 in CD1 mouse at 50 mg/kg, po administered via gavage; details: in vivo
# T1 sequence (P23458 whole entry, the tested form may be a part): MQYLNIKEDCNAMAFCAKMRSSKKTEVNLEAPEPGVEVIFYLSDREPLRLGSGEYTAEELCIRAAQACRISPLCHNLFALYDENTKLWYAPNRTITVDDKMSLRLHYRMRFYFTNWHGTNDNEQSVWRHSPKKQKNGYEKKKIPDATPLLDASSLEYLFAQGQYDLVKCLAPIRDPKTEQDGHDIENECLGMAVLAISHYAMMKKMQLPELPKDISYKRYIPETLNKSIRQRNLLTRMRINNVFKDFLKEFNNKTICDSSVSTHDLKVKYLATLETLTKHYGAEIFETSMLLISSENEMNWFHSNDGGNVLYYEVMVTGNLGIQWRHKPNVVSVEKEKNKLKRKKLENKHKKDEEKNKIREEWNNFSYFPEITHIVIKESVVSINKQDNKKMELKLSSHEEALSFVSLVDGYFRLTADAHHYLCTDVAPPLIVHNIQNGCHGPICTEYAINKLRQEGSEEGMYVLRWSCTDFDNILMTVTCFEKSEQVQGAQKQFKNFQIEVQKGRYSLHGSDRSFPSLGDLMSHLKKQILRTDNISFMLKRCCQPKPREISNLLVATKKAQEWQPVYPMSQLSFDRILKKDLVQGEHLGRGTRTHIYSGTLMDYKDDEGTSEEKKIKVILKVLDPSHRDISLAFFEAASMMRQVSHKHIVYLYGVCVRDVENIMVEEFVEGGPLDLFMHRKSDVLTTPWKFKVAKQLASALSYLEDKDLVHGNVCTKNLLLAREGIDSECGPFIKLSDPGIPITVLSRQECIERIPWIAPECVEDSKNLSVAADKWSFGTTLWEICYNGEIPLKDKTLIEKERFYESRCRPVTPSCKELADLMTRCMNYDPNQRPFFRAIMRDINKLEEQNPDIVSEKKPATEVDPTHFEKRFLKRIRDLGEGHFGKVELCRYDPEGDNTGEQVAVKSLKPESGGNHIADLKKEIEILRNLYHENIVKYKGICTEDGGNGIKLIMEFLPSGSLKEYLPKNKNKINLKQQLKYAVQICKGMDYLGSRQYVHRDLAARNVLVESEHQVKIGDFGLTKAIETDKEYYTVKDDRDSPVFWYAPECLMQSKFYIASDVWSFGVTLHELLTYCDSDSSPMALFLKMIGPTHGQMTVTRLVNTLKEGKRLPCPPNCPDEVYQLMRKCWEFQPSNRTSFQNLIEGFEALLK
# Chain of JAK2 (O60674 whole entry): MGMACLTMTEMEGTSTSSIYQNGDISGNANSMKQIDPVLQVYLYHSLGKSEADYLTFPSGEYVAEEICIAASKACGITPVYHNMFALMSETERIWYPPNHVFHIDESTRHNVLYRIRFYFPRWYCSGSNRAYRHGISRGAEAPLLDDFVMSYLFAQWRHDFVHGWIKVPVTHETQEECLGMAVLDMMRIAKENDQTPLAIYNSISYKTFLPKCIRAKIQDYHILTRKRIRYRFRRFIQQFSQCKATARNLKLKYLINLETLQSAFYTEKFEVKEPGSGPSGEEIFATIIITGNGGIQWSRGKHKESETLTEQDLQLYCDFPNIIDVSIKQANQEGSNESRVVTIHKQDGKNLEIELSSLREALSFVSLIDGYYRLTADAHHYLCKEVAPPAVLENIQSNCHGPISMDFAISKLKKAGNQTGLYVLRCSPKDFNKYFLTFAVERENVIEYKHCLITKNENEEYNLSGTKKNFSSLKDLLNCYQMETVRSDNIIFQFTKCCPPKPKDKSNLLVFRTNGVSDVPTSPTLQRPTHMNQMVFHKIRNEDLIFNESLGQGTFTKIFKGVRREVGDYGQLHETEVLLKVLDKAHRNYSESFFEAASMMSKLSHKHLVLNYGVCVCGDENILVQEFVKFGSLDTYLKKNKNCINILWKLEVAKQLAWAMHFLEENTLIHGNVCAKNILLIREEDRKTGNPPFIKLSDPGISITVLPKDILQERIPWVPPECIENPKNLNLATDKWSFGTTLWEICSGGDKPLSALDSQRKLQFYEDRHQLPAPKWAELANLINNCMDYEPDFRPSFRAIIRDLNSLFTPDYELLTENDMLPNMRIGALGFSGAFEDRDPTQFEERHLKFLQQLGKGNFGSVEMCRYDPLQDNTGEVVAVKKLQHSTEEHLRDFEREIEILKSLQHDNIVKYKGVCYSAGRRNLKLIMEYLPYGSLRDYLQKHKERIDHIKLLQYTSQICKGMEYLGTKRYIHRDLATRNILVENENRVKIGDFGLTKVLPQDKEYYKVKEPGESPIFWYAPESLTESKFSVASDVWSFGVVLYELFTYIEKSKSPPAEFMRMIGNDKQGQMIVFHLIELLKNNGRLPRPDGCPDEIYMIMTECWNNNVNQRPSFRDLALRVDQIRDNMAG
# Chain of Tyrosine-protein kinase JAK2 (O60674 whole entry, the tested form may be a part): as the sequence (O60674 whole entry) above
# Chain of Non-receptor tyrosine-protein kinase TYK2 (P29597 whole entry, the tested form may be a part): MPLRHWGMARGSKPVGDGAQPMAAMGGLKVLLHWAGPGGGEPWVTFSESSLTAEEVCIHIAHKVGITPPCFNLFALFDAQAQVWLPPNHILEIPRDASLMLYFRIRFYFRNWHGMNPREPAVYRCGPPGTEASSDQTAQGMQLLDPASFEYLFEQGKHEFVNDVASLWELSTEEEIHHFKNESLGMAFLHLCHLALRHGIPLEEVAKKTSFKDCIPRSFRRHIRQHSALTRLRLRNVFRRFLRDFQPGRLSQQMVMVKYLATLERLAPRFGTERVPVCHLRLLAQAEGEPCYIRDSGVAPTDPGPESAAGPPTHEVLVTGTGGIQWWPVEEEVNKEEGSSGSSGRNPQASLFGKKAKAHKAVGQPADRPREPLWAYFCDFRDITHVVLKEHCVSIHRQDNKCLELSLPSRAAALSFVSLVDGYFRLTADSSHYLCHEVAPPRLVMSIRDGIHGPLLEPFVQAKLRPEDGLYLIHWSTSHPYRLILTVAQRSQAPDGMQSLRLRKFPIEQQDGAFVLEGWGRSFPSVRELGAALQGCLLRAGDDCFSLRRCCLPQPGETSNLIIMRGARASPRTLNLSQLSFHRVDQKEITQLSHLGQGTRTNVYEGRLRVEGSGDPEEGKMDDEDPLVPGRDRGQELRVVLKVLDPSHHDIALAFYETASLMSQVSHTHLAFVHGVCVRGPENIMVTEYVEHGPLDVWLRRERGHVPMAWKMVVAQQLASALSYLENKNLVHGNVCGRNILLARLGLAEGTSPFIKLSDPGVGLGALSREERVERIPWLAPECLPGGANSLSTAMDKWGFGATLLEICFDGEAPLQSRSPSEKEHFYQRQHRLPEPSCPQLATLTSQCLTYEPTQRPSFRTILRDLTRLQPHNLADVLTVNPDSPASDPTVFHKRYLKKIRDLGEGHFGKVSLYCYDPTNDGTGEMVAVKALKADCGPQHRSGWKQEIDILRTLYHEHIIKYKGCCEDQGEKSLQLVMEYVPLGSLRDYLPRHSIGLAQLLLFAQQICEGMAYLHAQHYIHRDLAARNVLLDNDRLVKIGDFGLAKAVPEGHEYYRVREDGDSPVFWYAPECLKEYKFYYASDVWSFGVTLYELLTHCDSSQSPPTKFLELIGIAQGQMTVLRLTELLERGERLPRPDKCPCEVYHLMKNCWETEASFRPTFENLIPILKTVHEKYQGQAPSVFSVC
structure (smiles),measurement,setting,value
CC[C@@H](C)Nc1nc(Nc2cc(N3C[C@@H]4C[C@H]3CN4C)cnc2F)ncc1C,IC50,[1],34 nM
same,IC50,[2],> 30000 nM
same,EC50,[3],30 nM
same,IC50,[4],> 30000 nM
same,inhibition,[5],100%
same,inhibition at 1 µM,JAK2,31%
same,inhibition,[6],71%
same,half-life,[7],2.4 h
same,half-life,[8],4.7 h
same,AUC,[9],2.65 µM·h
same,bioavailability,[10],30%
same,half-life,[11],5.3 h
same,Time,Mus musculus,12 h
